Assay [1] can be described thus: Cytotoxicity against human U87 cells assessed as decrease in cell growth after 72 hrs by resazurin dye-based fluorimetric method. Type of assay: functional, U-87MG ATCC. Conditions: U-87 MG. An outline of the steps: (§1)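 Lines grown in RPMI 1640 with 10% FCS and 1% glutamine, 37 °C, 5% CO2. K562R is a doxorubicin-resistant K562 line. Seeded 5 × 10^3 cells/well, compound in DMSO (<0.1%) added after 24 h, then 72 h exposure. Resazurin for 2 h, fluorescence ex 560/em 590 nm. IC50 from 50% fluorescence drop versus untreated cells. Triplicate, averaged.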

The species entered for a further assay is Ovis aries. The assay can be described thus: Inhibition of sheep brain tubulin assembly at 100 uM by DAPI staining-based fluorimetric method relative to control. A digest of the protocol:
(§2)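 Sheep brain tubulin purified by two assembly-disassembly cycles, about 2-3 mg/mL in 0.1 M MES, 0.5 mM MgCl2, 1 mM EGTA, 1 mM GTP, pH 6.6. Assembly followed by DAPI fluorescence at 37 °C. IC50 = concentration halving maximum assembly rate versus no compound. Single-point values given as % inhibition at 100 µM. Mean of three experiments.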

Assay [2] is described as follows: Inhibition of sheep brain tubulin assembly by DAPI staining-based fluorimetric method. More on the design: species or system Ovis aries. A digest of the protocol: as §2
The next assay relates to K562. As to the kind of experiment: Cytotoxicity against human K562 cells assessed as decrease in cell growth after 72 hrs by resazurin dye-based fluorimetric method. Conditions: K562, 72 h. Format: functional. An outline of the steps:
as §1

Another assay concerns K-562R. As to the kind of experiment: Cytotoxicity against human K562R cells assessed as decrease in cell growth after 72 hrs by resazurin dye-based fluorimetric method. Format: functional. A digest of the protocol: as §1
On the technique in general: The colour change of resazurin is a common sign of viable cells or microbes.

Assay [3] relates to A549. The assay can be described thus: Cytotoxicity against human A549 cells assessed as decrease in cell growth after 72 hrs by resazurin dye-based fluorimetric method. Type of assay: functional. The settings on record: A549, 72 h. An outline of the steps: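 A549 grown in DMEM (4.5 g/L glucose, 10% FCS, 1% glutamine), 37 °C, 5% CO2. Seeded 5 × 10^3 cells/well, compound in DMSO (<0.1%) added after 24 h, 72 h exposure. Resazurin (CellTiter-Blue) for 2 h, fluorescence ex 560/em 590 nm. IC50 = concentration halving fluorescence versus untreated cells. Triplicate; mean of three experiments.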

The next assay concerns HCT-116. The assay can be described thus: Cytotoxicity against human HCT116 cells assessed as decrease in cell growth after 72 hrs by resazurin dye-based fluorimetric method. Format: functional. The settings on record: HCT-116, 72 h. A digest of the protocol: as §1
Assay [4] deals with A549. As to the kind of experiment: Cell cycle arrest in human A549 cells assessed as accumulation at G2/M phase at 10 nM after 24 hrs by propidium iodide staining-based flow cytometric method. Type of assay: functional. An outline of the steps: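 Exponentially growing A549 cells exposed for 24 h to 0.5, 1, 5 or 10 nM, with DMSO alone as control. DNA content read by propidium iodide staining and flow cytometry to give the cell-cycle profile.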
In general terms: A flow cytometer gives signals particle by particle.

Assay [5] deals with A549. As to the kind of experiment: Induction of microtubule network fragmentation in human A549 cells after 24 hrs by DAPI staining-based inverted microscopic method. Format: cell-based. An outline of the steps:
(§3)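 A549 cells on chamber slides, 24 h with or without compound. Fixed in 2% paraformaldehyde for 30 min, permeabilized with 0.25% Triton X-100, blocked with 1% BSA/10% goat serum. Mouse anti-β-tubulin overnight at 4 °C, then Alexa 647 secondary with Hoechst 33258 for 2 h, Alexa 488 phalloidin for F-actin. Imaged by inverted microscope, 60X oil objective.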

For assay [6], the system named is A549. As to the kind of experiment: Disruption of microtubule network organization in human A549 cells assessed as decrease in mitotic spindle formation after 24 hrs by DAPI staining-based inverted microscopic method. Type of assay: cell-based. An outline of the steps: as §3

The source made the active and inactive calls. The rule behind the calls is not given here.

By IC50 is commonly meant the concentration needed to halve the response being measured. In general, inhibition refers to the relative decrease from the control value, in per cent. Higher therefore signals a strong effect. Take `C=C(c1ccc(OC)cc1)c1nc(C)cc2ccccc12`: the IC50 in assay [1] amounted to 300 nM. The same molecule displayed an inhibition in the assay listed under Ovis aries of 53%.

`C=C(c1ccc(OC)cc1)c1cc(C)nc2ccccc12`: the IC50 in assay [1] was determined as 21 nM; in [2], 1100 nM; in the assay on K562, 17 nM; in the assay on K-562R, 0.7 nM; in the assay on A549 [3] it was 18.5 nM; with HCT-116 it was 3 nM.

Regarding `C=C(c1ccc(OC)cc1)c1cc(C(=O)O)nc2ccccc12`, the IC50 in [1] was found to be 75 nM. The inhibition in the assay filed under Ovis aries came out at 29%.

For the molecule `C=C(c1ccc(OC)c(O)c1)c1cc(OC)c(OC)c(OC)c1`, the IC50 in assay [1] was found to be 7.8 nM; in assay [2], 2000 nM; in the assay on K562, 0.8 nM; in the assay on K-562R, 1.1 nM; in the assay on A549 [3], 8.2 nM.

With `C=C(c1ccc(OC)c(O)c1)c1nc(C)nc2ccccc12`, the IC50 amounted to 6.1 nM in assay [1] and 600 nM in assay [2].

Take `C=C(c1ccc(OC)c(O)c1)c1cc(C)nc2ccccc12`: the IC50 in [1] worked out at 1.5 nM; in assay [2], 3900 nM; with K562, 1.8 nM; with K-562R, 2.4 nM; in the assay with A549 [3] it was 0.4 nM; in the assay on HCT-116, 0.9 nM. Besides, in the assay with A549 [4], the result was Active. The Activity entry in the assay on A549 [5] and in the assay with A549 [6] was “Dose-dependent effect” throughout.

Turning to `C=C(c1ccc(OC)cc1)c1cc(C(F)(F)F)nc2ccccc12`, in assay [1], the IC50 worked out at 21.7 nM.

`C=C(c1ccc(OC)cc1)c1nc2ccccc2nc1C`: the half-inhibitory concentration (IC50) in assay [1] worked out at 690 nM. Besides, in the assay listed under Ovis aries, the inhibition was determined as 24%.

Regarding `C=C(c1ccc(OC)cc1)c1cc(CO)nc2ccccc12`, the figures for the IC50 in [1] and in assay [2] were 390 nM and 14300 nM, respectively.

Consider `COc1ccc(C(=CC#N)c2cc(C)nc3ccccc23)cc1`, for which the IC50 in assay [1] turned out to be 0.25 nM; in [2] it was 1900 nM; in the assay with K562, 17 nM; in the assay with K-562R it was 6.6 nM; in the assay with A549 [3], 79 nM; with HCT-116 it was 13.2 nM.

For the molecule `C=C(c1ccc(OC)c(F)c1)c1cc(C)nc2ccccc12`, the IC50 in assay [1] was determined as 4 nM; in assay [2] it was 2200 nM; with K562, 5 nM; with K-562R, 2.4 nM; in the assay with A549 [3], 9.5 nM; in the assay with HCT-116, 9.6 nM.

Consider `COc1ccc(C(=O)c2cc(C)nc3ccccc23)cc1`, for which the IC50 in assay [1] is 25 nM; in [2] it was 7200 nM; in the assay on K562, 139 nM; in the assay with K-562R it was 52 nM; in the assay with HCT-116, 130 nM.

Turning to `C=C(c1ccc(OC)cc1)c1nc(C)nc2ccccc12`, the IC50 in [1] stood at 40 nM.

Turning to `C=C(c1ccc(OC)cc1)c1cc(C(N)=O)nc2ccccc12`, the results for the IC50 in [1] and in assay [2] were 240 nM and 23800 nM, respectively.

As for `C=C(c1ccc(OC)cc1)c1cc(C#N)nc2ccccc12`, the half-maximal inhibitory concentration (IC50) in [1] was found to be 1 nM; in assay [2] it was 1100 nM; with K562, 9 nM; in the assay with K-562R, 0.9 nM; in the assay on A549 [3] it was 50 nM; in the assay with HCT-116, 1.6 nM.

As to `C=C(c1ccc(OC)cc1)c1cc(C)cc2ccccc12`, the concentration for half-maximal inhibition (IC50) in [1] was 140 nM; in assay [2], 17100 nM.

`C=C(c1ccc(OC)cc1)c1cc(C(=O)OC)nc2ccccc12`: the IC50 in assay [1] was determined as 2.3 nM; in assay [2] it was 3900 nM; in the assay with K562, 88 nM; in the assay on K-562R, 18 nM; with HCT-116 it was 160 nM.

The values are drawn from ChEMBL document CHEMBL4004836, “Design, synthesis and anticancer properties of IsoCombretaQuinolines as potent tubulin assembly inhibitors” (Eur J Med Chem, 2017).
